Compounds with a hit are over-represented: about 2.1% of the library has one in this group of screens.
DNMT1 block: DNMT1 (human) enzyme inhibition. P26358. DNMT1 molecular beacon, Hinp1I cleavage, fluorescence. inhibition (reported as % activation of signal), % at 10 µM. 360,000 compounds, 0.83% hits. AID 588458; in the data active means inhibition above about 50%
Scp1 inh: Scp-1 (human) phosphatase inhibition; Q9GZU7; Recombinant Scp1, phosphopeptide, malachite green phosphate absorbance; inhibition, % at 20 µM; 340,000 compounds, 0.88% hits; AID 493091;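 active means inhibition above about 50% at 20 µM, limit read from the data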
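Test system: SCP-1 phosphatase catalytic domain, residues 76-261; measured by: colorimetric phosphate reagent with accelerator and stabiliser, absorbance at 630 nm; timing: enzyme reaction 45 min at room temperature, colour 5 min, stabilisation 30 min; also added: Phosphorylated 17-residue peptide substrate; compound dosing: one concentration, 20 µM, with 1.0% DMSO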
STEP inh: inhibitors of human striatal-enriched phosphatase STEP. inhibition, % at 20 µM. recombinant STEP, OMFP fluorogenic substrate, fluorescence. P54829. 360,000 compounds, 0.25% hits;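 active means inhibition at 20 µM, scaled per plate between control wells, above about 37%, limit read from the data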
Target sequence (P54829 whole entry, looked up): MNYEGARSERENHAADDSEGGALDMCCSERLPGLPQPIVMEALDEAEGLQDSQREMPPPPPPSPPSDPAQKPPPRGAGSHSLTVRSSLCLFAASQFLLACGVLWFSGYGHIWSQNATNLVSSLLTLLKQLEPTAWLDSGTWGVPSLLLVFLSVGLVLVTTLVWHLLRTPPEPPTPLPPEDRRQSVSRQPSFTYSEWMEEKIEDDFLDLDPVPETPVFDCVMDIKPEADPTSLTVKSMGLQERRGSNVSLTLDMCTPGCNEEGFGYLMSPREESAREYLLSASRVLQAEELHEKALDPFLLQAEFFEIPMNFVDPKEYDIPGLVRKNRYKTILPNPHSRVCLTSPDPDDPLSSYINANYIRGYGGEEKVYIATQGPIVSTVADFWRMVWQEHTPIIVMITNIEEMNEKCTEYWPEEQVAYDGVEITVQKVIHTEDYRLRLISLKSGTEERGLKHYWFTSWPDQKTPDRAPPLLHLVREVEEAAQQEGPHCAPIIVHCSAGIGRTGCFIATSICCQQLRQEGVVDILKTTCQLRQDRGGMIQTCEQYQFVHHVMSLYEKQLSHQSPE
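Also added – OMFP at 25 µM · Test system – STEP tyrosine phosphatase · Technique – FITC-channel fluorescence of OMFP product · Schedule – 20 min at room temperature, dark · Evaluation – control-normalized % inhibition with plate pattern correction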
LMPTP inh: blocks human LMPTP phosphatase; P24666; inhibition, % at 20 µM; 360,000 compounds, 0.22% hits; AID 651560; recombinant LMPTP-A, OMFP fluorogenic substrate, fluorescence intensity;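 active means compounds that cut the enzyme signal by at least half of the control window in the single-dose screen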
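Assay system: LMPTP-A, protein tyrosine phosphatase of low molecular weight / Medium: pH 6.0 Bis-Tris buffer with DTT and Triton X-100 / Schedule: 50 min enzyme reaction at room temperature, protected from light / Measured by: endpoint fluorescence intensity from OMFP dephosphorylation / Read-out basis: % inhibition relative to no-enzyme and uninhibited control wells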
GRK2 aptamer HTS: blocks RNA aptamer binding to human GRK2; bead flow cytometry, FAM-aptamer displacement from GRK2; AID 488847; 330,000 compounds, 0.59% hits; inhibition of aptamer binding, % at 10 µM;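 active means inhibition of aptamer binding above 40%, roughly 3 SD of noise, on plates passing a quality check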;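 further: median bead fluorescence of bound FAM aptamer so fluorescent compounds give negative values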
SUMO1-SIM PPI: alters human SUMO1 binding to SIM partners | SUMO1 binding to a labelled peptide, TR-FRET, 1 h | inhibition, % at 20 µM | 360,000 compounds, 0.33% hits; in the data active means inhibition above about 37%
DNMT1 confirm: confirmation of human DNMT1 inhibitors | shares compounds with DNMT1 block | 2,300 compounds, 8% hits | DNMT1 molecular beacon HinP1I cleavage, fluorescence | AID 602385 | inhibition, % at 10 µM;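 active means average inhibition of at least 30% in the single-concentration confirmation test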
DNMT1 interf: shows spectral interference in the DNMT1 beacon assay | shares compounds with DNMT1 block | DNMT1 molecular beacon spectral interference counterscreen, fluorescence 485/520 | activation (fluorescence interference), % at 10 µM | 2,300 compounds, 1% hits;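 active means activation of at least 30% at 10 µM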;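 further: DNMT1 catalytic domain with a HinP1I cleavage step and a FAM/dabcyl DNA beacon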
Each line names hits and unclear results; the compound was inactive in the other large screens (follow-up assays come after a bar, where shown).

C[C@H]1CN([C@@H](C)CO)C(=O)c2cc(Br)cnc2O[C@H]1CN(C)Cc1ccc(Oc2ccccc2)cc1	none (no result: Scp1 inh, GRK2 aptamer HTS)
CCOC(=O)C1=C(c2ccccc2)N=c2s/c(=C\c3ccco3)c(=O)n2C1c1cccs1 (stereo not given)	DNMT1 block 58 | DNMT1 confirm inactive | DNMT1 interf inactive
COC(=O)CSc1cc(C)nc2ccc(OC)cc12	none
CC(C)NC(=O)c1cc(C2CCCCN2C(=O)c2cc(C(C)(C)C)nn2C)on1 (stereo not given)	none (no result: Scp1 inh, GRK2 aptamer HTS)
CCc1nc(Nc2ccc(OC)c(OC)c2)c2nnn(Cc3ccccc3Cl)c2n1	DNMT1 block 105.2 | DNMT1 confirm inactive | DNMT1 interf inactive
Cc1ccnc(NC(=O)COC(=O)C23CC4CC(CC(C4)C2)C3)n1	DNMT1 block 70 | DNMT1 confirm inactive | DNMT1 interf inactive
O=C(CN1C(=O)/C(=C\c2ccco2)SC1=S)Nc1ccc(O)cc1C(=O)O	DNMT1 block 90.1, Scp1 inh 56.6, STEP inh 79.5, SUMO1-SIM PPI 87.0 | DNMT1 confirm inactive | DNMT1 interf inactive
O=C(N/N=C/c1cc(Br)c(Br)o1)c1cccnc1	DNMT1 block 62.1 | DNMT1 confirm inactive | DNMT1 interf inactive
Cc1csc(-c2nc3ccccc3n2C(C(=O)NC(C)(C)C)c2ccccc2)c1 (stereo not given)	none (no result: DNMT1 block, Scp1 inh, STEP inh, GRK2 aptamer HTS)
COc1ccc(OCc2cn(CC(=O)c3ccc(O)cc3)nn2)cc1	DNMT1 block 57 (no result: GRK2 aptamer HTS) | DNMT1 confirm inactive | DNMT1 interf inactive
CC1(C(=O)NS(=O)(=O)C2CC2)CCCN(C(=O)c2cccnc2Oc2ccccc2)C1 (stereo not given)	none (no result: Scp1 inh, GRK2 aptamer HTS)
CCc1nc2ccc(C(=O)N3CCN(C(C)=O)CC3)cn2c1N(CC)C(=O)NCCc1ccccc1	none (no result: Scp1 inh, GRK2 aptamer HTS)
O=C1c2cccc3c([N+](=O)[O-])ccc(c23)C(=O)N1CCc1ccccn1	none
Nc1nc(-c2cc(O)ccc2[N+](=O)[O-])cc(-c2ccccc2)c1[N+](=O)[O-]	DNMT1 block 60, SUMO1-SIM PPI 50 | DNMT1 confirm inactive | DNMT1 interf inactive
COCCNC(=S)N/N=C(\C)c1ccc(OC(F)F)cc1	DNMT1 block 62 | DNMT1 confirm inactive | DNMT1 interf inactive
O=[N+]([O-])c1ccc(-c2cn(-c3ccc(Cl)cc3)cn2)cc1	DNMT1 block 54.3, SUMO1-SIM PPI 75.4 (no result: Scp1 inh, GRK2 aptamer HTS) | DNMT1 confirm inactive | DNMT1 interf inactive
CN(C)c1ccc(/C=C2\C(=N)N3N=C(CC(=O)N4CCCCC4)SC3=NC2=O)cc1	none
O=C(Nc1ccccc1)Nc1nnc(/C=C/c2ccccc2Cl)s1	DNMT1 block 89 | DNMT1 confirm inactive | DNMT1 interf inactive
Cc1nc2c(=O)[nH]c(=S)[nH]c2[nH]c1=O	DNMT1 block 79, Scp1 inh 96, SUMO1-SIM PPI 55 (no result: GRK2 aptamer HTS) | DNMT1 confirm inactive | DNMT1 interf inactive
Cc1ccc(NC(=O)Cn2nnc(C(=O)NCc3cccs3)c2N)cc1Cl	none
COc1ccc(C(=O)Nc2ccc(NC(=O)c3cccs3)cc2)cc1[N+](=O)[O-]	none | DNMT1 confirm inactive | DNMT1 interf inactive
CCOc1cccc(C(=O)NC(=S)Nc2ccc(N3CCCC3)cc2)c1	DNMT1 block 72 | DNMT1 confirm inactive | DNMT1 interf inactive
O=C1CCC(OCc2ccccc2)CCN1[C@H](CSc1ccccc1)Cc1ccccc1 (stereo not given in full)	none (no result: DNMT1 block, Scp1 inh, STEP inh, GRK2 aptamer HTS)
Cc1cccc(N=C2NC(=O)/C(=C/C=C/c3ccco3)S2)c1C	DNMT1 block 94, Scp1 inh 66, SUMO1-SIM PPI 40 | DNMT1 confirm inactive | DNMT1 interf inactive
O=C(OCc1ccccc1)N1CCC2CC1c1c2cccc1N1CCOCC1 (stereo not given)	none (no result: Scp1 inh, GRK2 aptamer HTS)
Cc1ccccc1-c1cnc(C(O)c2ccc(Cl)c(F)c2)[nH]1 (stereo not given)	none (no result: Scp1 inh, GRK2 aptamer HTS)
Nc1nnnn1/N=C/c1cc(Cl)cc(Cl)c1O	none
CCNC(=O)C1(C)CCCN(Cc2cc(-c3ccccc3)n(C)n2)C1 (stereo not given)	none (no result: Scp1 inh, GRK2 aptamer HTS)
